MrgX1 antagonist: blocks BAM8-22 activation of human MrgX1 receptor | MRGX1-HEK293 calcium flux, Fluo-4, BAM8-22 antagonism; stronger effect = lower value | B-score at 10 µM | 310,000 compounds, 1.3% hits | AID 588676;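 active means calcium-response B-score plate-corrected more than 3 library SD below zero, starting fluorescence within 5 deviations, no agonist response on first addition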;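 further: peak minus trough fluorescence over baseline after final BAM8-22 challenge near maximal dose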
Target sequence (Q96LB2 whole entry, looked up): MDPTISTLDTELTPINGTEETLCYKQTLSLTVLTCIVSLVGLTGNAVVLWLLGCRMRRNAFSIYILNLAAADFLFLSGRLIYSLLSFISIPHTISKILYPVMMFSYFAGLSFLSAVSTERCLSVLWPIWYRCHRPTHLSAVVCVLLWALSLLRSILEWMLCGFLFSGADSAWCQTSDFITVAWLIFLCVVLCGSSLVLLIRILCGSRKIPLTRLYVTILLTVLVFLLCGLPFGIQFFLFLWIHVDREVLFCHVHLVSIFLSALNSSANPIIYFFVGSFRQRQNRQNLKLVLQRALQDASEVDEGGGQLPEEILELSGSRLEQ
RGS4 act: RGS4 potentiation or activation. HEK293 M3R/inducible RGS4, carbachol calcium flux Fluo4; stronger effect = lower value. B-score at 10 µM. 310,000 compounds, 0.92% hits;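 active means B-score of the integrated calcium signal more than 4 SD below the library mean, with starting fluorescence not abnormally high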;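 further: negative B-score means reduced calcium response which marks RGS4 activation or potentiation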
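Reagent: ECmax carbachol challenge; Test system: M3R-expressing HEK293 line, RGS4 induced by doxycycline; Schedule: overnight RGS4 induction, 30 min dye load 37 °C, 20 min compound RT; Detection: calcium dye Fluo4 fluorescence; Read-out: Agonist-evoked peak-minus-minimum fluorescence over baseline, integrated ratio, B score.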
MrgX1 ag: human MrgX1 receptor agonism, primary screen; MrgX1-HEK293 cells, Fluo-4 calcium fluorescence, agonist mode; stronger effect = higher value; 310,000 compounds, 0.44% hits; B-score at 10 µM; Q96LB2;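 active means calcium response B-score plate-corrected fluorescence ratio at least 3 library SD, with starting fluorescence B-score inside 5 SD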
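times = overnight plating, then 30 min 37 °C plus 30 min room-temperature dye loading | assay system = stable human MrgX1 HEK293 cell line | input = fifteen thousand cells per well | signal = kinetic calcium dye fluorescence, Fluo-4 NW | dosing = compound delivered in addition one of three | read-out = B-scored fluorescence response ratio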
RGS4 inh: inhibitors of human RGS4. HEK293 M3R/RGS4 inducible, Fluo-4 calcium flux; stronger effect = higher value; triggered by carbachol at its EC20. 310,000 compounds, 0.45% hits. B-score at 10 µM. P49798. AID 463165;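 active means B-score, a plate-corrected calcium signal, over three deviations above library mean, with baseline fluorescence within five deviations of library mean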;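 further: RGS4 expression induced by doxycycline in cells with stable M3 receptor; B-score is computed from the integrated fluorescence ratio over baseline after carbachol; higher B-score means a larger calcium signal and so more RGS4 inhibition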
Target sequence (P49798 whole entry, looked up): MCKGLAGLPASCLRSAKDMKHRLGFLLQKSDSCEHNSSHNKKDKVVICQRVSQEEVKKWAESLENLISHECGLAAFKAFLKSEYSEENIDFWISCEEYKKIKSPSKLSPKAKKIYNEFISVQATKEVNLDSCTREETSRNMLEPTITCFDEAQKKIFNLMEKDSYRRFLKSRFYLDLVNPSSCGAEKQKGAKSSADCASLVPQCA
Hep lipid drop: hepatic lipid droplet formation modulation; AML12 mouse hepatocytes, oleate lipid droplets, BODIPY imaging; inhibition, % at 6.5 µM; 240,000 compounds, 0.4% hits; AID 1656;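 active means lipid droplet intensity inhibited by at least 50%, with more than 500 cells counted; inconclusive means wells with under 300 cells, treated as cytotoxic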
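Test system: AML12 mouse liver cells; schedule: overnight exposure; technique: high-content imaging of BODIPY-stained droplets and DAPI nuclei; read-out: % inhibition of corrected integrated BODIPY droplet signal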
MrgX1 PAM: allosterically activates human MrgX1 receptor signaling. Q96LB2. MrgX1-HEK293, Fluo-4 calcium flux, FDSS; stronger effect = higher value. B-score at 10 µM. 310,000 compounds, 0.63% hits. AID 588675;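 active means plate-corrected calcium response at least 3 library SD above typical, normal starting fluorescence, not activating the receptor alone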;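 further: compound read alongside a low EC10 to EC30 dose of BAM8-22 agonist; peak minus trough fluorescence over baseline measured at the second addition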
Large screens that a line does not name were inactive. Compounds with a hit are over-represented: about 3.8% of the library has one in this group of screens.

CC1CCCCC1NC1CCN(C)CC1 (centres undefined)	none
O=C(CCc1ccc(O)cc1)N1C[C@H]2C[C@@H](C1)c1cccc(=O)n1C2	none (no result: Hep lipid drop)
COc1cccc2cc(-c3cc(=O)oc4ccc(OC(=O)N(C)C)cc34)oc12	none
O=c1c2ccccc2nc(CNCC2CCCO2)n1-c1ccc(F)cc1 (centres undefined)	none
Cc1cc(OCCN2CC2)c2ccccc2n1	none
CN1CCN(c2ccc(N)cc2Cl)CC1	MrgX1 antagonist -5.3
CCOc1cc2c(cc1OCC)-n1cccc1C(c1ccc(OC)cc1)NC2 (centres undefined)	MrgX1 antagonist -8.4
Cn1c(O)c(C=Nc2ccc(F)cc2)c(=O)[nH]c1=O	none
CC1CCC(C(C)C)C(OC(=O)Cn2c(COc3ccccc3)[n+](C)c3ccccc32)C1 (centres undefined)	MrgX1 antagonist -14, RGS4 act -8
Cc1ccc(CNCCc2ccccc2F)cc1	none
O=C1NC(=O)C(=Cc2cccc(OCCOc3ccccc3)c2)C(=O)N1	none
CC(Cc1ccccc1Sc1ccccc1)N(C)C (centres undefined)	RGS4 act -9.3
COc1ccc(CN2C(=O)NC(=O)/C(=C/c3ccc([N+](=O)[O-])o3)C2=O)cc1	none (no result: MrgX1 antagonist, RGS4 act, MrgX1 ag, RGS4 inh, MrgX1 PAM)
CN1C(=O)/C(=C/c2ccc(N3CCCCCC3)o2)C(=O)NC1=S	MrgX1 ag 32
COc1cc(/C=C/c2nc3ccccc3c(=O)n2-c2ccc(O)cc2)ccc1O	RGS4 act -8.2
CCCCCCn1c(O)c(C=NCCN2CCOCC2)c(=O)[nH]c1=O	none
CC(C)=CCc1c(O)cc2c(c1O)C(=O)CC(c1ccc(O)cc1)O2 (centres undefined)	RGS4 act -7.2
CCCCCCOc1ccc(CN2CCN(CCO)CC2)cc1	RGS4 act -7.3
Cc1c(O)ccc(C(=O)CN2CC(C)OC(C)C2)c1O (centres undefined)	none
O=C1NC(=O)C(=Cc2ccc(OCCOc3ccc([N+](=O)[O-])cc3)cc2)C(=O)N1	MrgX1 antagonist -4.8
CC1Oc2cc3c(-c4c(O)cc(O)c5c(O)c6c(cc45)OC(C)C(C)C6=O)c(O)cc(O)c3c(O)c2C(=O)C1C (centres undefined)	MrgX1 antagonist -5.9
CN1C(=O)/C(=C\c2ccc(N3CCCCC3)o2)C(=O)NC1=S	MrgX1 ag 29
O=C(O)Cn1cc(/C=C2\C(=O)NC(=O)N(c3ccc(Cl)cc3)C2=O)c2ccccc21	none
O=C(C[N+]12CCC(CC1)C(CO)C2)c1ccc(Br)cc1 (centres undefined)	none (no result: Hep lipid drop)
CN1C(=O)/C(=C\c2ccc(N3CCCCCC3)cc2)C(=O)NC1=S	none
CCN(CC)c1ccc(/C=N/c2sc3c(c2C#N)C2CCN3CC2)c(O)c1	MrgX1 PAM 17 (no result: RGS4 act, RGS4 inh)
CN(C)CCSC1c2ccccc2CSc2ccccc21 (centres undefined)	RGS4 act -9.1 (no result: Hep lipid drop)
O=c1[nH]c(O)c(N=Nc2ccc(SC(F)F)cc2)c(=O)[nH]1	MrgX1 PAM 13
CN(C)CCSCc1nnc2n1-c1ccc(Cl)cc1C(c1ccccc1Cl)=NC2	none (no result: Hep lipid drop)
COc1ccc(Cc2c(O)[nH]c(=S)[nH]c2=O)cc1	none
COC(=O)C1=C(c2cc3ccccc3o2)C[C@@H]2CC[C@H]1N2C(=O)NCc1ccccc1	none (no result: Hep lipid drop)
Clc1ccc(OCC#CCN2CCCCCC2)cc1	RGS4 act -7
Cn1cc(/C=C2\C(=O)NC(=O)N(c3ccccc3)C2=O)c2ccccc21	RGS4 act -7.8
Cc1cccc(NC(=S)N2CC3CC(C2)c2cccc(=O)n2C3)c1C (centres undefined)	none
CN1CCN(c2ccc(Cl)cc2N)CC1	none
CC1(C)C[C@H]2C=C(C=O)[C@]3(C=O)C[C@]3(C)[C@H]2C1	MrgX1 ag 32, Hep lipid drop inconclusive
CN1CCN(Cc2ccccc2Sc2ccccc2)CC1	RGS4 act -8.2
COc1ccc(CN2C(=O)NC(=O)/C(=C\c3cccc(OC)c3OC)C2=O)cc1	MrgX1 antagonist -5.5
CCOC(=O)C1(CCc2ccccc2)CCN(Cc2cccc3c2OCO3)CC1	RGS4 act -7.5
CCN(CC)c1ccc(CNCCc2ccccc2F)cc1	RGS4 act -7
C=C1C(=O)O[C@H]2C[C@@H](C)[C@@H]3C=CC(=O)[C@@]3(C)C[C@H]12	RGS4 inh 6.3
CC(C)N(CC(O)c1cccc([N+](=O)[O-])c1)C(C)C (centres undefined)	MrgX1 antagonist -6.2 (no result: Hep lipid drop)
O=S1(=O)N(Cc2ccc(F)cc2)CCCN1Cc1ccccc1Cl	none
O=C(/C=C/c1c[nH]c2ccccc12)c1c(O)n(CCc2ccccc2)c(=O)[nH]c1=O	none
COC(=O)c1cccc(N=Cc2c(O)n(Cc3ccc(F)cc3)c(=O)[nH]c2=O)c1	none
CCN1CCc2ccccc2C1	none
COc1ccc(OCC#CCN2CCC(C)CC2)cc1	none
CCP(=S)(CC)c1ccc(N(C)C)cc1	none
CCC(=NCc1ccco1)c1c(O)n(-c2ccccc2C)c(=O)[nH]c1=O	none
CCOC(=O)C(C)(CC)NC(=O)CSP(=S)(OCC)OCC (centres undefined)	none
CC(C)N1CCN(Cc2cccc([N+](=O)[O-])c2)CC1	none
Cc1ccc(/C=C2/C(=O)NC(=O)N(Cc3ccc(F)cc3)C2=O)o1	RGS4 inh 11
O=C(Nc1ccc(F)cc1)N1CC2CC(C1)c1cccc(=O)n1C2 (centres undefined)	none (no result: Hep lipid drop)
COC(=O)C1=C(c2cc3ccccc3o2)C[C@@H]2CC[C@H]1N2C(=O)NCc1ccc(C(F)(F)F)cc1	MrgX1 PAM 9.2 (no result: Hep lipid drop)
O=C1NC(=O)N(c2ccc(Cl)cc2)C(=O)/C1=C\c1ccc(Sc2nc3ccccc3[nH]2)o1	MrgX1 PAM 17
COc1cccc(OP(=O)(Nc2ccccc2)Oc2cccc(OC)c2)c1	RGS4 act -9.9
CCOC(=O)c1c(C)n(CC(O)CN2CCOCC2)c2cc(Br)c(OC)cc12 (centres undefined)	none
CC(C)(C)n1c(O)c(C=Nc2ccc3c(c2)CCC3)c(=O)[nH]c1=O	RGS4 act -7.1
C/C(=N\N1CCCCCC1)c1c(O)n(-c2ccccc2C)c(=O)[nH]c1=O	none
COc1ccc2nc3oc(C(=O)N4CCC5(CC4)OCCO5)cc3cc2c1	none
CCOc1cc2c(cc1OCC)-n1cccc1C(c1ccc(F)cc1)NC2 (centres undefined)	none
Cc1ccccc1-n1c(-c2ccc([N+](=O)[O-])cc2)nc2ccccc2c1=O	RGS4 act -10
CCN1CCN(CC(c2ccccc2)c2ccccc2)CC1	RGS4 act -7
CCOc1cc2c(cc1OCC)-n1cccc1C(c1ccc(C(C)C)cc1)NC2 (centres undefined)	MrgX1 antagonist -5.2

Assay outcomes (PubChem)
